ChEMBL document CHEMBL1153266, “Synthesis and biological activity of anticoccidial agents: 2,3-diarylindoles” (Bioorg Med Chem Lett, 2009)
Active and inactive are the calls of the source. The calls are words filed in the database; no cut-off is given here.

Legend:
Eimeria tenella [1] = experiment: Antiparasitic activity against Eimeria tenella at 50 ppm administered orally through feed after 7 days; format: functional
Summary of the method: (§1)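 Each compound was given orally in the feed, and its anticoccidial activity was ranked in a seven-day efficacy model. Each Eimeria species got its own quantitative measure.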

Eimeria acervulina [2] = experiment: Antiparasitic activity against Eimeria acervulina at 50 ppm administered orally through feed after 7 days; format: functional; summary of the method: as §1
Eimeria mitis [3] = experiment: Antiparasitic activity against Eimeria mitis at 50 ppm administered orally through feed after 7 days; format: functional; summary of the method: as §1
[4] = molecular target: cGMP-dependent protein kinase (Eimeria tenella, UniProt Q8MMZ8); experiment: Inhibition of Eimeria tenella parasite-specific cGMP-dependent protein kinase
Eimeria maxima [5] = experiment: Antiparasitic activity against Eimeria maxima at 50 ppm administered orally through feed after 7 days; format: functional; summary of the method: as §1
Eimeria tenella [6] = experiment: Antiparasitic activity against Eimeria tenella at 6 ppm administered orally through feed after 7 days; format: functional; summary of the method: as §1
Eimeria acervulina [7] = experiment: Antiparasitic activity against Eimeria acervulina at 6 ppm administered orally through feed after 7 days; format: functional; summary of the method: as §1
Eimeria mitis [8] = experiment: Antiparasitic activity against Eimeria mitis at 6 ppm administered orally through feed after 7 days; format: functional; summary of the method: as §1
Eimeria maxima [9] = experiment: Antiparasitic activity against Eimeria maxima at 6 ppm administered orally through feed after 7 days; format: functional; summary of the method: as §1

cGMP-dependent protein kinase, sequence (Q8MMZ8 whole entry): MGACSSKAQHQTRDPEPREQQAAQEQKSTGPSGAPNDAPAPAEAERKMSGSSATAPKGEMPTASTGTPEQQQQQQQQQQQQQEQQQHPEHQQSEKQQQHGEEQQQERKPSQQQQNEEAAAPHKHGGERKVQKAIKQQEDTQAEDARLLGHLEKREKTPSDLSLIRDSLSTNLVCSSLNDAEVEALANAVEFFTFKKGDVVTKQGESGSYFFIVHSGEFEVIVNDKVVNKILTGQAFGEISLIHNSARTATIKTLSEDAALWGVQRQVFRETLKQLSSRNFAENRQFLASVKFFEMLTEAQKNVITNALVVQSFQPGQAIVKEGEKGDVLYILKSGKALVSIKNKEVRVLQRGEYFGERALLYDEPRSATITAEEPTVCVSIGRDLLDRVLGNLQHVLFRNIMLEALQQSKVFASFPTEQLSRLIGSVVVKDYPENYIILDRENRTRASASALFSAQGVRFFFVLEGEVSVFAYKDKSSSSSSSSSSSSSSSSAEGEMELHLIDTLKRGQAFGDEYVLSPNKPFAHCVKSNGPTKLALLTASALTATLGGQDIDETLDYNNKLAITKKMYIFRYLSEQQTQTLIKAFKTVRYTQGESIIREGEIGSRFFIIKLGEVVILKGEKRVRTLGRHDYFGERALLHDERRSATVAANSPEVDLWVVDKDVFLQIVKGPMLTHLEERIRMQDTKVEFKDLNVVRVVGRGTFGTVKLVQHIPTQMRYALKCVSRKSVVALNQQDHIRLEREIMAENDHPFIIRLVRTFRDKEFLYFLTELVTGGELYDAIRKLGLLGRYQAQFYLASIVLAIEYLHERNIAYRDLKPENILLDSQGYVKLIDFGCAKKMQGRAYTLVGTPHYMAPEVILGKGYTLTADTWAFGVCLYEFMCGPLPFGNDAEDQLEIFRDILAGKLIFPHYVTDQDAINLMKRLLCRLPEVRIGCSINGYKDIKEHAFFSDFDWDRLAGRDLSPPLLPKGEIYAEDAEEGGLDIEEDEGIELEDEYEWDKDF

Row | Structure (SMILES) | IC50 [4] | Activity (Eimeria tenella [1]) | Activity (Eimeria acervulina [2]) | Activity (Eimeria mitis [3]) | Activity (Eimeria maxima [5]) | Activity (Eimeria tenella [6]) | Activity (Eimeria acervulina [7]) | Activity (Eimeria mitis [8]) | Activity (Eimeria maxima [9])
1 | CN1CCN(c2ccc3c(-c4ccncc4)c(-c4ccc(F)cc4)[nH]c3c2)CC1 |  | <50% | <50% | <50% |  |  |  |  | 
2 | Nc1nccc(-c2c(-c3ccc(F)cc3)[nH]c3cc(C4CCN(CCO)CC4)ccc23)n1 | 300 pM | <50% | <50% |  | <50% |  |  |  | 
3 | CN1CCN(C(=O)c2ccc3[nH]c(-c4ccc(F)cc4)c(-c4ccncc4)c3c2)CC1 | 12700 pM | 80% | <50% | inactive |  |  |  |  | 
4 | Nc1nccc(-c2c(-c3ccc(F)cc3)[nH]c3cc(C4CCNCC4)ccc23)n1 | 210 pM | <50% | <50% |  | <50% |  |  |  | 
5 | CN1CCC(c2ccc3c(-c4ccnc(N)n4)c(-c4ccc(F)cc4)[nH]c3c2)CC1 | 220 pM | 80% | <50% |  | <50% |  |  |  | 
6 | OCCN1CCC(c2ccc3c(-c4ccncn4)c(-c4ccc(F)cc4)[nH]c3c2)CC1 | 800 pM | 99% | 50% | 100% | <50% |  |  |  | 
7 | CN1CCC(c2ccc3c(-c4ccncn4)c(-c4ccc(F)cc4)[nH]c3c2)CC1 | 400 pM | <50% | 99% | 50% | <50% |  |  |  | 
8 | CN1CCC(c2ccn3c(-c4ccnc(N)n4)c(-c4ccc(F)cc4)nc3c2)CC1 |  |  |  |  |  | 100% | 80% | 80% | 100%
9 | Fc1ccc(-c2[nH]c3cc(C4CCNCC4)ccc3c2-c2ccncn2)cc1 | 650 pM | <50% | <50% | <50% | <50% |  |  |  | 

Now from value to compound, other results behind:

Row | IC50 [4] | Structure (SMILES) | Activity (Eimeria tenella [1]) | Activity (Eimeria acervulina [2]) | Activity (Eimeria mitis [3]) | Activity (Eimeria maxima [5]) | Activity (Eimeria tenella [6]) | Activity (Eimeria acervulina [7]) | Activity (Eimeria mitis [8]) | Activity (Eimeria maxima [9])
10 | 100 pM | OCCN1CCC(c2ccc3c(-c4ccncc4)c(-c4ccc(F)cc4)[nH]c3c2)CC1 | 50% | 80% | 80% | <50% |  |  |  | 
11 | 8900 pM | CN1CCN(Cc2ccc3c(-c4ccncc4)c(-c4ccc(F)cc4)[nH]c3c2)CC1 | 80% | <50% | <50% |  |  |  |  | 
12 | 9200 pM | Fc1ccc(-c2[nH]c3cc(N4CCOCC4)ccc3c2-c2ccncc2)cc1 | 50% | <50% | <50% |  |  |  |  | 
13 | 150 pM | Fc1ccc(-c2[nH]c3cc(C4CCNCC4)ccc3c2-c2ccncc2)cc1 | <50% | <50% | <50% | <50% |  |  |  | 
14 | 150 pM | CN1CCC(c2ccc3c(-c4ccncc4)c(-c4ccc(F)cc4)[nH]c3c2)CC1 | 50% | 99% | 99% | 50% |  |  |  | 
15 | 620 pM | CN1CC(c2ccc3c(-c4ccncc4)c(-c4ccc(F)cc4)[nH]c3c2)C1 | 50% | <50% | <50% |  |  |  |  | 
16 | 1600 pM | CN1CCC(Cc2ccc3c(-c4ccncc4)c(-c4ccc(F)cc4)[nH]c3c2)CC1 | <50% | <50% | 50% |  |  |  |  | 
17 | 160 pM | CCN1CCC(c2ccc3c(-c4ccncc4)c(-c4ccc(F)cc4)[nH]c3c2)CC1 | 50% | <50% | 80% | 80% |  |  |  | 
